The source made the active and inactive calls. No cut-off for these calls is given here.
Experiments:
[1] = Drug metabolism in bile duct cannulated rat assessed as lactone hydrolysis; type: ADME
[2] = Cardiotoxicity in vagotomized cardiovascular dog model assessed as effect on QT/QTc interval at plasma concentration <= 11.6 uM at 1 to 7 mg/kg, iv administered during three sequential 30 min periods; type: toxicity, organism-based, Canis lupus familiaris; details: in vivo, 0.5 h
How it was run: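 Anesthetized, vagotomized dogs received IV infusions over sequential periods at 1, 2 and 7 mg/kg (10 mg/kg cumulative). Heart rate, mean arterial pressure and ECG intervals (PR, QRS, QT/QTc) were recorded predose and during each infusion period. Plasma concentrations were measured.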

[3] = molecular target: T1, Inward rectifier potassium channel 2 (Homo sapiens, UniProt P63252); experiment: Inhibition of Kir2.1 (unknown origin) upto 30 uM
T1 sequence (P63252 whole entry): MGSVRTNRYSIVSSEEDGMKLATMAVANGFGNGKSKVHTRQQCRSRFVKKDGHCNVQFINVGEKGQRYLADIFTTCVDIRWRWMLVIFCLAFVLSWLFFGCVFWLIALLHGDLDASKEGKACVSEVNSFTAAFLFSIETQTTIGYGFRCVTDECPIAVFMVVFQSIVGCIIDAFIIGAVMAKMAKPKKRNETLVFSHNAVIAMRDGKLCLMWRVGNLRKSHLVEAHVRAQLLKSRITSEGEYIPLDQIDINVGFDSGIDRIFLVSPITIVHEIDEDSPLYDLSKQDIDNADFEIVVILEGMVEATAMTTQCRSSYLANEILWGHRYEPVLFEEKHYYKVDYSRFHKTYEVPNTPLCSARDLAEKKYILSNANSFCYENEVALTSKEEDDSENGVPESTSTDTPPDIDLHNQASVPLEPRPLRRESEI

Acetylcholinesterase = Acetylcholinesterase (Homo sapiens, UniProt P22303); experiment: Inhibition of ACES (unknown origin)
[4] = molecular target: T2, Inward rectifier potassium channel 4 (Homo sapiens) (UniProt P48050); experiment: Inhibition of Kir2.3 (unknown origin) upto 30 uM
T2 sequence (whole entry): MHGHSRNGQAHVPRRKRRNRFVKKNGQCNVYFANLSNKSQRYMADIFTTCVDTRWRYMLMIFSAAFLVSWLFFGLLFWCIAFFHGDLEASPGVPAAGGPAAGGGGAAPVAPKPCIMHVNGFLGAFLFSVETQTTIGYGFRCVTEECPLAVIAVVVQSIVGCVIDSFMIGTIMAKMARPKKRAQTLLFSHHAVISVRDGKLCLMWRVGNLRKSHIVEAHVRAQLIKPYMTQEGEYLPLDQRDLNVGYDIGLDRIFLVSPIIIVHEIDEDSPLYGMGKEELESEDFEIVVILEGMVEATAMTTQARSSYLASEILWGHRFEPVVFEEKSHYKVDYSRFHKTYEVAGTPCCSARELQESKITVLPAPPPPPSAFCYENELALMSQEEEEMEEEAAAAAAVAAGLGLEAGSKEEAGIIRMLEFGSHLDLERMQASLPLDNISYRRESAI

Cytochrome P450 2D6 = Cytochrome P450 2D6 (Homo sapiens, UniProt P10635); experiment: Reversible inhibition of human CYP2D6; type: ADME
Cytochrome P450 2D6, sequence (P10635 whole entry): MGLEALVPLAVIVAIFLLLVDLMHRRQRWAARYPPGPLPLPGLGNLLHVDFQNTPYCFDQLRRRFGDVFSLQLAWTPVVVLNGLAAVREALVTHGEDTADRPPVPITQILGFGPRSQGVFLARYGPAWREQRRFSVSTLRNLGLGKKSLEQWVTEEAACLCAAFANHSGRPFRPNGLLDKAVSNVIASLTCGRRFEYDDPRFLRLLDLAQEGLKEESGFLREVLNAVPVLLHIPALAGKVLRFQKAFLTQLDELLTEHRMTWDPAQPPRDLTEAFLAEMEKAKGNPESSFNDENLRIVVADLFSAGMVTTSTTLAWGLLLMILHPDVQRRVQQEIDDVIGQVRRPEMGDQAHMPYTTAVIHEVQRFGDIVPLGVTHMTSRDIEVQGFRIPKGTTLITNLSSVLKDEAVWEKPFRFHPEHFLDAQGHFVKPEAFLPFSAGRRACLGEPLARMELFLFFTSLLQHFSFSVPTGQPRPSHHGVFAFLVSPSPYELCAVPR

Rattus norvegicus [5] = experiment: Diuretic activity in Sprague-Dawley rat at 3 mg/kg via oral gavage administered 30 mins prior to void induction by loading saline measured upto 4 hrs relative to vehicle treated control; type: functional
How it was run: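 Acute 4 h study in Sprague-Dawley rats after oral dosing, n = 5 per group. Urine volume and sodium and potassium excretion were expressed as fold increase over vehicle-treated animals. Significance was tested versus vehicle (p < 0.05 or p < 0.01).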

[6] = molecular target: Voltage-dependent L-type calcium channel subunit alpha-1C (Homo sapiens, UniProt Q13936); experiment: Inhibition of Cav1.2 (unknown origin)
Voltage-dependent L-type calcium channel subunit alpha-1C, sequence (Q13936 whole entry): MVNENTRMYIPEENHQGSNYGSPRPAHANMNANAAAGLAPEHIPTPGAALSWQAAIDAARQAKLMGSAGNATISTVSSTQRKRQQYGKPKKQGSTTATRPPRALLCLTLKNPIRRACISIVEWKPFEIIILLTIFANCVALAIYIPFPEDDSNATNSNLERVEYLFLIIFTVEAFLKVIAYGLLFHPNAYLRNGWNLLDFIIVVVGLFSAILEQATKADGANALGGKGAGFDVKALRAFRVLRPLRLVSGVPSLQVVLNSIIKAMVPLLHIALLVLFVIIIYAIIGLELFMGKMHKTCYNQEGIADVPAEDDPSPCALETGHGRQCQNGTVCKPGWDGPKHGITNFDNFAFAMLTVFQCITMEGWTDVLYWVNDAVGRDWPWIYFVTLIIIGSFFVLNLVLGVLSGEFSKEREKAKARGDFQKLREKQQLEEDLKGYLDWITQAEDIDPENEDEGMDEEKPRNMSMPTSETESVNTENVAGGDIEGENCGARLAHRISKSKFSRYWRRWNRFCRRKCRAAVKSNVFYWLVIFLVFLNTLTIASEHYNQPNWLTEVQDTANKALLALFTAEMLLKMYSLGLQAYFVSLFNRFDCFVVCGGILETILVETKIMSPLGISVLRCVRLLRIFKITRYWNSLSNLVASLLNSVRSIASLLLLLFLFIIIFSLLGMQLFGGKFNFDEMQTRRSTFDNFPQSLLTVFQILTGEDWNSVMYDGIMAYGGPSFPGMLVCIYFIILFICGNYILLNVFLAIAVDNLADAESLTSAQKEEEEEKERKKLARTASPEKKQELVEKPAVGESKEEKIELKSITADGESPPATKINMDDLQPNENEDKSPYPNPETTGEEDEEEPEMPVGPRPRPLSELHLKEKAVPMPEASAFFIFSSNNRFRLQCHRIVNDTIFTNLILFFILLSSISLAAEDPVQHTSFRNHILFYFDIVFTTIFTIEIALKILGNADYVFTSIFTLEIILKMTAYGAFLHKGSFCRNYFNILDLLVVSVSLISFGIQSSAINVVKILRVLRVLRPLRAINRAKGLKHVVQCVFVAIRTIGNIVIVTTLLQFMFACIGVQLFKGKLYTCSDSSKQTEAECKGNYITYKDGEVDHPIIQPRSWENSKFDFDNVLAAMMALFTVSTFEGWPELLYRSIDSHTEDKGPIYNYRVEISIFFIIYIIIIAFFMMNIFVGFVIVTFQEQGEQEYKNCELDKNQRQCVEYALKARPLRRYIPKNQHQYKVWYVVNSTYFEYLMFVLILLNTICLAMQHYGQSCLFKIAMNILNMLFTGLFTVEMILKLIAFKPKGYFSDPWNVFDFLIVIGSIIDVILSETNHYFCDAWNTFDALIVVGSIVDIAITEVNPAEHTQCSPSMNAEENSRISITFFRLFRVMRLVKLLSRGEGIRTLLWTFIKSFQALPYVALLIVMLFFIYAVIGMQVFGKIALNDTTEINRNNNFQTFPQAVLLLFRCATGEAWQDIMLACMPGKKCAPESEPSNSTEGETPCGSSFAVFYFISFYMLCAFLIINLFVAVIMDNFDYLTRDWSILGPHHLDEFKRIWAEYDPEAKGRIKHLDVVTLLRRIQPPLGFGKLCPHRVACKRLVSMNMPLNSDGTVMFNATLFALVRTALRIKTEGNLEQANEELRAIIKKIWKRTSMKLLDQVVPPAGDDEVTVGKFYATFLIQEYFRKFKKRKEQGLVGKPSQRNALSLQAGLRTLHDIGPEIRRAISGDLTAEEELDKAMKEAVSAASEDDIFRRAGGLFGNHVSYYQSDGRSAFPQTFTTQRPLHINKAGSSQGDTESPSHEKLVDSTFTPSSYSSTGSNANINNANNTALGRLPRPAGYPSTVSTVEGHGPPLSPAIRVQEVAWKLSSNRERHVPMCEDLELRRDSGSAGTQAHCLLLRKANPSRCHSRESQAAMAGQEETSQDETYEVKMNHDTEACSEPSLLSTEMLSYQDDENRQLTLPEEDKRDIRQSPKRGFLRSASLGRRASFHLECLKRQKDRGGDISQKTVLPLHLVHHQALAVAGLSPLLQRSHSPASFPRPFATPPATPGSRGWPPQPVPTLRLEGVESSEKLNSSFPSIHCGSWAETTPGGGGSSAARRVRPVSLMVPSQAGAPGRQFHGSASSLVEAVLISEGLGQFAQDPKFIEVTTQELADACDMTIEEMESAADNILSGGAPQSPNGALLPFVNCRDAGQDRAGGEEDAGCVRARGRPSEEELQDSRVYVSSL

Rattus norvegicus [7] = experiment: Antihypertensive activity in spontaneously hypertensive rat assessed as reduction in systolic blood pressure at 3 mg/kg via oral gavage qd administered for 4 days measured on day 4 by telemetry (reference value: 2.5 +/- 2.2 mmHg); type: functional
Cytochrome P450 3A4 = Cytochrome P450 3A4 (Homo sapiens, UniProt P08684); experiment: Time dependent inhibition of human CYP3A4 at 10 to 50 uM; type: ADME
[8] = Volume of distribution at steady state in dog at 1 mg/kg, iv or 2 mg/kg, po; type: ADME, organism-based, Canis lupus familiaris; details: in vivo, read-out: Vdss
Rattus norvegicus [9] = experiment: Antihypertensive activity in spontaneously hypertensive rat assessed as reduction in systolic blood pressure at 10 mg/kg via oral gavage qd administered for 4 days measured on day 4 by telemetry (reference value: 2.5 +/- 2.2 mmHg); type: functional
[10] = Oral bioavailability in dog at 2 mg/kg; type: ADME, organism-based, Canis lupus familiaris; details: in vivo
[11] = Half life in rat at 1 mg/kg, iv or 2 mg/kg, po; type: ADME, organism-based; details: in vivo
How it was run: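 Rats dosed once at 1 mg/kg IV and, separately, 2 mg/kg PO, with n = 3. Derived parameters were plasma clearance, Vdss, dose-normalized oral AUC (μM·h·kg/mg), half-life, and oral bioavailability (F%).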

Rattus norvegicus [12] = experiment: Diuretic activity in Sprague-Dawley rat at 0.3 mg/kg via oral gavage administered 30 mins prior to void induction by loading saline measured upto 4 hrs relative to vehicle treated control; type: functional
How it was run: (§1)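 Acute rat diuresis model in male-unspecified Sprague-Dawley rats, single oral dose, urine collected over 4 h. Urine volume, sodium excretion and potassium excretion expressed as fold increase over vehicle-treated controls; n = 5 per group; significance tested against vehicle.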

[13] = Drug metabolism in bile duct cannulated rat assessed as CYP3A4-mediated oxidative metabolite formation; type: ADME
[14] = Oral bioavailability in rhesus monkey at 2 mg/kg; type: ADME, organism-based, Macaca mulatta; details: in vivo
[15] = Clearance in dog at 1 mg/kg, iv or 2 mg/kg, po; type: ADME, organism-based, Canis lupus familiaris; details: in vivo
[16] = molecular target: T3, Inward rectifier potassium channel 13 (Homo sapiens) (UniProt O60928); experiment: Inhibition of Kir7.1 (unknown origin) upto 30 uM
T3 sequence (whole entry): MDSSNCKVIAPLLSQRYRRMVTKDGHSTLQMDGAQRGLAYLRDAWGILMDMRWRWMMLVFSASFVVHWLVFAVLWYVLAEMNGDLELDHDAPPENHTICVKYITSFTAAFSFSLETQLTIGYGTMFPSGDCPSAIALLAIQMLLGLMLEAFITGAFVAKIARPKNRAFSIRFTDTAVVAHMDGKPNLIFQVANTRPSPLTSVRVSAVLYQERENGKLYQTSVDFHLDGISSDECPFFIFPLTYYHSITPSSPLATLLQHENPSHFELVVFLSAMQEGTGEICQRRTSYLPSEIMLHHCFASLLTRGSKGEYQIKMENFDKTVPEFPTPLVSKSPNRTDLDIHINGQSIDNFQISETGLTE

[17] = Drug metabolism in dog hepatocytes assessed as oxidation at 1 uM measured at 120 mins; type: ADME, cell-based, Canis lupus familiaris, Hepatocyte; details: read-out: Drug metabolism
Rattus norvegicus [18] = experiment: Natriuretic activity in Sprague-Dawley rat at 1 mg/kg via oral gavage administered 30 mins prior to void induction by loading saline measured upto 4 hrs relative to vehicle treated control; type: functional; how it was run: as §1
[19] = molecular target: Sodium channel protein type 5 subunit alpha (Homo sapiens, UniProt Q14524); experiment: Inhibition of Nav1.5 (unknown origin)
Sodium channel protein type 5 subunit alpha, sequence (Q14524 whole entry): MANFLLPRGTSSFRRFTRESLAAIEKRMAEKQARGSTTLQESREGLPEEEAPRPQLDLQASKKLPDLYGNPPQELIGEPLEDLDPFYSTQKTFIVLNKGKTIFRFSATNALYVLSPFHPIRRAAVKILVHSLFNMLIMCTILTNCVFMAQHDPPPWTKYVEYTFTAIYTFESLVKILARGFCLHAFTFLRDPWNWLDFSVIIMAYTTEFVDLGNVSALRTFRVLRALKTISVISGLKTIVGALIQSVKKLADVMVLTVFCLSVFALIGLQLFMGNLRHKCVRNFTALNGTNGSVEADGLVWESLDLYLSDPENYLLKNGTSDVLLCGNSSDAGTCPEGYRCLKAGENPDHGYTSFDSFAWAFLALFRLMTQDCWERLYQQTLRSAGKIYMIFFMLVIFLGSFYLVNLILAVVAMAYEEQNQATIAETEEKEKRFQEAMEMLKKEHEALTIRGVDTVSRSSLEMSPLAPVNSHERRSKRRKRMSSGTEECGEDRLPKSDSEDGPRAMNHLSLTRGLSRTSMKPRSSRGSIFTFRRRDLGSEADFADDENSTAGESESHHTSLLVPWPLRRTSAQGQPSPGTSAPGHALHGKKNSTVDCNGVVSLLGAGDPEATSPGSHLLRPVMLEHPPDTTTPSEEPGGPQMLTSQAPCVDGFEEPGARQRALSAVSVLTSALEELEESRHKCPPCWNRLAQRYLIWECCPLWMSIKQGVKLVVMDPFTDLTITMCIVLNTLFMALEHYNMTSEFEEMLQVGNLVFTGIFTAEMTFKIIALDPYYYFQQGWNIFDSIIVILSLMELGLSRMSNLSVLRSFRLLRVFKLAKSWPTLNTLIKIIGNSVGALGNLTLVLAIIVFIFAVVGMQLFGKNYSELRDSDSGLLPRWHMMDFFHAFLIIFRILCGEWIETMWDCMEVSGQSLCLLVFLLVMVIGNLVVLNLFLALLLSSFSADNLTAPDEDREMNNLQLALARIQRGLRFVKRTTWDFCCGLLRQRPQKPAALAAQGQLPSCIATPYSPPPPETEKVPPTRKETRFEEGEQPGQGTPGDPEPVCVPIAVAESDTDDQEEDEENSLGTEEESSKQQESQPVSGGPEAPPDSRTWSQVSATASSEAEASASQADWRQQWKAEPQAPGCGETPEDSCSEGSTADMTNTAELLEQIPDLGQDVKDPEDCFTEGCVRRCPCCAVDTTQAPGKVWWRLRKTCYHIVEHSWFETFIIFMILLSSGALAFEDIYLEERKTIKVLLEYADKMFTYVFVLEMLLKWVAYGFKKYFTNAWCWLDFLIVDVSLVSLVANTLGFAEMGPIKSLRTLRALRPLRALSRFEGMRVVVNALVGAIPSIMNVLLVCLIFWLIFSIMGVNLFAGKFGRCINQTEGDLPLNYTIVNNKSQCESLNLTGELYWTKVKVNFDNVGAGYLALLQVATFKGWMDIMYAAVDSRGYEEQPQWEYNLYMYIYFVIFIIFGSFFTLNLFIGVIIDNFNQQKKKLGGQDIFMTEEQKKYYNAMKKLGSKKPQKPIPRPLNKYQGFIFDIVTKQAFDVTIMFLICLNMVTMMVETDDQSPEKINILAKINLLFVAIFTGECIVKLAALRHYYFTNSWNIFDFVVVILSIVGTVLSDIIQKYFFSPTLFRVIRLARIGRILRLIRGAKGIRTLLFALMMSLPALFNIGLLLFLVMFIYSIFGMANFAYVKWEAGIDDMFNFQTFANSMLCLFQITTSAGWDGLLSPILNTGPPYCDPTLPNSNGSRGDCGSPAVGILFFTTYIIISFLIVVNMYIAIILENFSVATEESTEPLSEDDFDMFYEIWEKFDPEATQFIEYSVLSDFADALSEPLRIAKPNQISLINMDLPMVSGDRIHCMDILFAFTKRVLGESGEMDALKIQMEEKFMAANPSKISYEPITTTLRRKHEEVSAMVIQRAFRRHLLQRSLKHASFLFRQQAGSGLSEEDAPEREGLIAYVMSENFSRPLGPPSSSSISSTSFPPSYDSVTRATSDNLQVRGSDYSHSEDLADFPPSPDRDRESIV

[20] = Drug metabolism in dog hepatocytes assessed as glucuronidation at 1 uM measured at 120 mins; type: ADME, cell-based, Canis lupus familiaris, Hepatocyte; details: read-out: Drug metabolism

For `Cc1c([C@@H](O)CN2CCN(C[C@H](O)c3ccc4c(c3C)COC4=O)CC2)ccc2c1COC2=O` [MK-7145], the Drug metabolism [1] was “Metabolite_Detected”, the Activity [2] was “Non-Toxic” and the “inhibition (INH)” value [3] was “Not Active”. The IC50 (Acetylcholinesterase) was 9.94 µM, the inhibition [4] was “inactive” and the IC50 (Cytochrome P450 2D6) was > 50 µM. The “fold change (FC)” value (Rattus norvegicus [5]) was 9, the IC50 [6] was > 30 µM and the Activity (Rattus norvegicus [7]) was 12.4 mmHg. The TDI (Cytochrome P450 3A4) was “Not Active”, the Vd [8] was 7.5 L/kg and the Activity (Rattus norvegicus [9]) was 19.9 mmHg. For the same molecule, the bioavailability [10] was 51%, the half-life [11] was 1.1 h and the “fold change (FC)” value (Rattus norvegicus [12]) was 6.4. The Drug metabolism [13] was “Metabolite_Detected”, the bioavailability [14] was 25% and the clearance [15] was 56 mL/min/kg. The inhibition [16] was “inactive”, the metabolised at 2 h, 1 µM [17] was 15 to 37% and the “fold change (FC)” value (Rattus norvegicus [18]) was 8.6. The IC50 [19] was > 30 µM and the metabolised at 2 h, 1 µM [20] was < 1%.

Source: ChEMBL document CHEMBL4425169 (ACS Med Chem Lett, 2016)
